In ChEMBL document CHEMBL3600302, “A Ligand-Based Drug Design. Discovery of 4-Trifluoromethyl-7,8-pyranocoumarin as a Selective Inhibitor of Human Cytochrome P450 1A2” (J Med Chem, 2015):

Biological target: T1, Cytochrome P450 1B1 (Homo sapiens, UniProt Q16678)
T1 sequence (Q16678 whole entry): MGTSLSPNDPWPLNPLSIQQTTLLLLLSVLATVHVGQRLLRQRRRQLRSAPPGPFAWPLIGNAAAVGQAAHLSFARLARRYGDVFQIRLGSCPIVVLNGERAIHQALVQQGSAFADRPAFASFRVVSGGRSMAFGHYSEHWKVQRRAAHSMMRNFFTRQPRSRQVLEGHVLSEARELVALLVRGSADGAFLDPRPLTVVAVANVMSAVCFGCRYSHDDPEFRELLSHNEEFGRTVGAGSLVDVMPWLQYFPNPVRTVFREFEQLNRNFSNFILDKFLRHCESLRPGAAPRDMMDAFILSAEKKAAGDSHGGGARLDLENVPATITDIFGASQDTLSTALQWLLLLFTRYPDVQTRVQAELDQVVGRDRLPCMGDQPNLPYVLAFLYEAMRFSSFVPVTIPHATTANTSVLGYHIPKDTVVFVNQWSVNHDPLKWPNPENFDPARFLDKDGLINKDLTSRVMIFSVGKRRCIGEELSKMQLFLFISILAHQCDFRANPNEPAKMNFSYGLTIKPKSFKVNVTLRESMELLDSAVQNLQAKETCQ
Experiment: Inhibition of human microsomal CYP1B1-dependent ethoxyresorufin-O-deethylase activity by spectrofluorimetric analysis in presence of NADPH regenerating solution
Outline: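 Microsomal P450 (final 5 nM) in 0.1 M potassium phosphate pH 7.6 with MgCl2 at 37 °C. Substrate final 5 µM: ethoxyresorufin for 1A1/1B1, methoxyresorufin for 1A2. Ki was taken as the x-intercept of Dixon plots (1/v0 vs [I]). Mean ± SD of three independent experiments. Selectivity ratios are ratios of these Ki.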

Cc1cc2c(ccc3c(=O)cc(-c4ccccc4)oc32)o1
Ki: 180 nM
